# Screens as filed in PubChem.
# Compounds with a hit are over-represented: about 2.8% of the library has one in this group of screens.
# EP2 antag – EP2 receptor (human) inhibition | P43116 | C6 glioma cells expressing human EP2, cAMP TR-FRET; cells stimulated with saturating PGE2 | inhibition, % at 25 µM | hit rate 0.52% among 260,000;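 active = percent inhibition above 40 after rounding to a whole number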;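 note: rat C6 glioma host cells with rolipram phosphodiesterase inhibitor present; the protocol text gives 20 µM as final concentration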
# NPY Y1 blocker – blocks the human neuropeptide Y Y1 receptor; HEK293-CNG Y1 cells, membrane potential fluorescence; NPY at EC95, then isoproterenol; AID 1040; inhibition, % at 3.6 µM; hit rate 1% among 200,000; P25929;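 active = inhibition above the campaign mean inhibition of all tested compounds plus 3 SD, cut at about 20% in these data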;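 note: 0% = DMSO wells given NPY plus isoproterenol and 100% = isoproterenol alone without NPY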
# Target sequence (P25929 whole entry, looked up): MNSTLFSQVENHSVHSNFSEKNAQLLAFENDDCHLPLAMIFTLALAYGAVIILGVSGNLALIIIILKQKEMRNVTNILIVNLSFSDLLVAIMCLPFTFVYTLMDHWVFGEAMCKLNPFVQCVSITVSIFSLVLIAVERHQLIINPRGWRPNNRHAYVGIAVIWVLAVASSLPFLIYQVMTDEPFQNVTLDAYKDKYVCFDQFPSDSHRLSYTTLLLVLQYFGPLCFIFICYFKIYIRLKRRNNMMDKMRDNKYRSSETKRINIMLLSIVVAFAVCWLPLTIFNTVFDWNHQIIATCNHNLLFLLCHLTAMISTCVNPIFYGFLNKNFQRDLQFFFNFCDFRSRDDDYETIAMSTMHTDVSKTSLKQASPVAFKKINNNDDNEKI
#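 Material: HEK293 Y1/CNG channel cell line; also added: NPY (25 nM), isoproterenol (1 µM), Ro 20-1724 (25 µM); doses: one concentration, 3.6 µM, in 0.4% DMSO; schedule: compound incubation 1 h at room temperature, readout 45 min post-stimulation; technique: membrane potential fluorescence; measure: fluorescence ratio normalized to % inhibition between controls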
# NPY1 pot ag – potentiators or agonists of human neuropeptide Y receptor Y1; P25929; NPY-Y1 expressing cells, potentiator/agonist activation; activation, % at 3.6 µM; hit rate 0.37% among 220,000; AID 1304; in the data active = activation above about 33%, passing the limit was not always enough;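 note: cells stimulated with NPY at EC10 then isoproterenol at EC100; 0% = low agonist plus stimulus and 100% = saturating agonist plus stimulus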
# NPY-Y2 PAM-ag – human NPY-Y2 potentiation or agonism, primary screen | activation, % at 3.6 µM | P49146 | cells expressing NPY-Y2, potentiator/agonist read-out | hit rate 0.45% among 220,000; in the data active = activation above about 27%;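 note: cells stimulated with NPY near EC25 plus isoproterenol at EC100; 0% = vehicle plus submaximal agonist and 100% = vehicle plus saturating agonist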
# NPY Y2 blocker – NPY-Y2 (human) receptor antagonism | P49146 | hit rate 0.99% among 140,000 | inhibition, % at 2.7 µM | NPY-Y2 expressing cells, antagonist mode; in the data active = inhibition above about 17%;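 note: 0% = vehicle with agonist challenge and 100% = reference antagonist with challenge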
# EP2 modulator – modulators of human EP2 prostaglandin E2 receptor; EP2-expressing cells, cAMP HTRF FRET, PGE2 co-stimulation; induction, % at 25 µM; hit rate 0.83% among 260,000;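 active = compounds whose cAMP rise, as percent of the full-agonist control response, exceeds 60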;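 note: rat C6 glioma line stably carrying human EP2 under a CMV promoter; the protocol text gives 20 µM as final concentration; 100% = response of wells given 1 µM PGE2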
# An asterisk follows results filed as active; . = no result given; ! = not confirmed by another sample.
SMILES,EP2 antag,NPY Y1 blocker,NPY1 pot ag,NPY-Y2 PAM-ag,NPY Y2 blocker,EP2 modulator
O=c1[nH]c2ccc(Cl)cc2c(-c2ccccc2)c1CN1CCOCC1,6,-5,9,-6,0,20
CCOc1ccc(N(C(C)C(=O)N2CCN(c3ccc(OC)cc3)CC2)S(C)(=O)=O)cc1 (stereo not drawn),10,.,.,.,.,-4
Cc1ccc(OCc2nc(C#N)c(N3CCN(Cc4ccccc4)CC3)o2)cc1,9,23*,-34,-34,41*,3
CCOC(=O)c1ccc(N=c2ssnc2Cl)cc1,8,7,-11,8,.,-48
NC[C@H]1O[C@H](OC2[C@@H](N)C[C@@H](N)[C@H](O[C@H]3O[C@H](CO)[C@@H](O)[C@H](N)[C@H]3O)[C@H]2O)[C@H](N)[C@@H](O)[C@@H]1O (stereo partly drawn),16,.,.,.,.,5
Cc1ccccc1C(=O)c1c[nH]c(C(=O)N=CN(C)C)c1,8,3,-7,-9,.,-39
Cc1ccc(S(=O)(=O)N2c3ccccc3CC2C)cc1 (stereo not drawn),8,4,13,-4,.,9
CC(C)NCC(O)COc1ccc(Br)cc1 (stereo not drawn),7,-8,75*,54*,.,7
CCCC(=O)N1CCN(c2ccc(NC(=O)c3ccc([N+](=O)[O-])o3)cc2)CC1,26,0,-5,-2,.,-69
COc1ccc(CN(Cc2cccnc2)C2CC(C)(C)NC(C)(C)C2)c(O)c1,1,.,.,.,.,-41
O=[N+]([O-])c1cc(/C=N/NC(=S)Nc2ccccc2Cl)ccc1Cl,4,-7,41*,36*,.,-64
CCc1cc(C(=O)c2ccc(C)cc2)c(NC(=O)CCl)s1,5,1,42*,35*,1,17
Oc1ccc2ccccc2c1CN(Cc1c(O)ccc2ccccc12)C1CCCCC1,55*,.,.,.,.,-12
CCN(CC)CCn1c(=N)n(CCOc2ccccc2)c2ccccc21,12,30*,-13,-13,35*,4
COc1ccccc1N=Nc1nc(-c2ccccc2)c(-c2ccccc2)[nH]1,11,-7,26,22,-3,28
COc1cccc(CC2(CO)CCCN(Cc3ccccc3-c3ccco3)C2)c1 (stereo not drawn),1,6,-12,-33,.,63*
CCOC(=O)CSc1ccc(C(=O)Nc2ccc(OC)cc2)cn1,28,-4,75*,37*,.,4
Cc1cc(NC(=O)COc2ccc(Cl)cc2Cl)ccc1NC(=O)c1ccco1,4,.,.,.,.,23
COc1ccc(OC)c(CN2CCC(CO)(CCOc3ccccc3)CC2)c1,1,11,-39,-49,.,-14
O=C(O)CCC(=O)c1ccc2ccc3cccc4ccc1c2c34,53*!,.,-37,-26,.,-23
O=C1Cc2ccccc2Sc2ccc(O)cc21,1,-2,23,-11,0,-3
NC(=O)c1cccc(-c2cc(Nc3ccc(OC(F)(F)F)cc3)ncn2)c1,59*,.,.,.,.,-23
CC(=O)n1cc(-c2ccncc2)c2ccccc21,5,1,15,23,1,7
N#Cc1nc(-c2ccco2)oc1N1CCN(c2ccccc2)CC1,-3,26*,-44,-4,11,-16
CC(C)(C)NC(=O)C1CCN(C(=O)NC2CCCCC2)CC1,5,.,.,.,.,-8
SMILES,EP2 antag,NPY Y1 blocker,NPY1 pot ag,NPY-Y2 PAM-ag,NPY Y2 blocker,EP2 modulator
CCOc1ccccc1NC(=O)CSc1nc(-c2ccccc2)nc2ccccc12,6,.,.,.,.,61*
Cc1cn(C(=O)c2ccccc2)c(=S)n1-c1ccc(Br)cc1,5,11,-56,-18,9,65*
O=C(Nc1ccccc1)N1CCCc2ccccc21,9,-4,-13,2,1,31
COC(=O)c1sc2ncccc2c1OCc1c(Cl)cccc1Cl,4,4,-26,-17,14,62*
N#Cc1ccc(CSc2nnc(Cc3cccs3)n2Cc2ccco2)cc1,7,23*,-34,-23,17,3
CCSc1nc(-c2cccs2)nc2ccccc12,5,1,-26,-21,.,64*
CCc1nnc(NC(=O)c2nc3c(nnn3Cc3cc(C)ccc3C)c(=O)[nH]2)s1,7,.,.,.,.,-13
Clc1ccccc1C1CC(c2ccccc2)=Nc2ccccc2N1 (stereo not drawn),7,.,-16,-12,.,62*
Cc1cc(Cc2cc(C)cc(C(C)(C)C)c2O)c(O)c(Cc2cc(C)cc(C(C)(C)C)c2O)c1,41*,.,.,.,.,7
Cc1cccc(NC(=O)CSc2nc3c(C)ccc(C)c3cc2C#N)c1,4,.,.,.,.,11
Cc1ccc(C(=O)NC(C(=O)Nc2cccc(S(N)(=O)=O)c2)C(C)C)cc1 (stereo not drawn),7,.,-1,3,.,-1
CC1CCCc2sc3nc(N4CCN(CCO)CC4)n4ncnc4c3c21 (stereo not drawn),8,40*,-51,-29,25*,-41
CCC(=O)N1CCN(c2ccc(Cl)cc2NC(=O)c2ccc(Br)o2)CC1,8,9,-31,-1,17*,.
CN(C)CCOc1nc(-c2ccccc2)nc2c1oc1ccccc12,10,-1,59*,69*,6,-11
CN(C)S(=O)(=O)N1CCC(Cn2nc(-c3ccc(F)cc3)ccc2=O)CC1,.,.,.,.,.,-43
COc1ccc(-c2cc(-c3ccccc3)c(C#N)c(S(C)=O)n2)cc1 (stereo not drawn),9,-18,72*,76*,-1,-16
CCOc1ccc(NC(=O)CSc2nnc3c(C)cc4cc(C)ccc4n23)cc1,15,.,.,.,.,-20
COC(=O)c1c(NC(=O)C2COc3ccccc3O2)sc2c1CCC2 (stereo not drawn),11,.,.,.,.,-26
COc1ccc(C2(NC(=O)c3snnc3C)CCCCC2)cc1,.,.,.,.,.,-9
CS(=O)(=O)N(CCc1ccccc1)CC(=O)N1CCN(Cc2ccc3c(c2)OCO3)CC1,10,-3,-14,10,2,-7
COc1ccc(OC)c2sc(N(CCN(C)C)C(=O)c3cc(Cl)sc3Cl)nc12,4,-9,90*,79*,.,23
Cc1ccc(CSc2nnc(-c3ccc(NS(=O)(=O)c4ccccc4)cc3)o2)cc1,2,-3,-21,-5,9,-6
O=C(Nc1ccn([C@H]2CC[C@@H](CO)O2)c(=O)n1)c1ccccc1,10,.,-2,-16,.,1
CC(Nc1nc(-c2ccccc2O)nc2ccccc12)c1ccccc1 (stereo not drawn),6,.,16,20,.,70*
NC1=N[C@@H](c2ccc(Cl)cc2)N(c2ccc(S(N)(=O)=O)cc2)C(N)=N1,47*,.,.,.,.,0
O=c1c2ccccc2c(-c2ccccc2)nn1-c1ccccc1,2,.,7,6,.,19
